Source: PubChem BioAssay (several laboratories)
HIF activator: HIF pathway transcriptional activators, primary screen, cell-based, U2OS HRE-luciferase, luminescence; U2OS HRE-luciferase reporter; normalized: DMSO 0%, desferrioxamine 100%; activation, % at 7.5 µM (by protocol); 300,000 compounds, 0.32% hits;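 active = mean activation of at least 10% of the iron chelator positive control signal, with at least half of replicates also reaching 10%; inconclusive = mean and replicate majority disagree about reaching 10%; inactive = mean and most replicates under 10%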
V-ATPase pH: regulators of yeast V-ATPase proton pumping, primary screen, pHLuorin cytosolic pH fluorescence; S. cerevisiae; response, % at 10 µM; 350,000 compounds, 0.37% hits; AID 504577, 2011; in the data active = response mostly above about 7.3%, no sharp cut-off; inactive = mostly below about 5.4%; note: actives read high
CendR NRP1 mod: modulators of CendR peptide binding to NRP-1, primary screen, biochemical, fluorescence polarization, uHTS; FAM-RPARPAR peptide binding to NRP-1; AID 602438, 2012; 360,000 compounds, 0.85% hits; Neuropilin-1 (Homo sapiens), O14786; inhibition, % at 25 µM;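 active = inhibition or corrected inhibition above about 18%, plus a signal ratio from 0.5 to 1.5, limit read from the data, passing the limit was not always enough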
Target sequence (O14786 whole entry, looked up): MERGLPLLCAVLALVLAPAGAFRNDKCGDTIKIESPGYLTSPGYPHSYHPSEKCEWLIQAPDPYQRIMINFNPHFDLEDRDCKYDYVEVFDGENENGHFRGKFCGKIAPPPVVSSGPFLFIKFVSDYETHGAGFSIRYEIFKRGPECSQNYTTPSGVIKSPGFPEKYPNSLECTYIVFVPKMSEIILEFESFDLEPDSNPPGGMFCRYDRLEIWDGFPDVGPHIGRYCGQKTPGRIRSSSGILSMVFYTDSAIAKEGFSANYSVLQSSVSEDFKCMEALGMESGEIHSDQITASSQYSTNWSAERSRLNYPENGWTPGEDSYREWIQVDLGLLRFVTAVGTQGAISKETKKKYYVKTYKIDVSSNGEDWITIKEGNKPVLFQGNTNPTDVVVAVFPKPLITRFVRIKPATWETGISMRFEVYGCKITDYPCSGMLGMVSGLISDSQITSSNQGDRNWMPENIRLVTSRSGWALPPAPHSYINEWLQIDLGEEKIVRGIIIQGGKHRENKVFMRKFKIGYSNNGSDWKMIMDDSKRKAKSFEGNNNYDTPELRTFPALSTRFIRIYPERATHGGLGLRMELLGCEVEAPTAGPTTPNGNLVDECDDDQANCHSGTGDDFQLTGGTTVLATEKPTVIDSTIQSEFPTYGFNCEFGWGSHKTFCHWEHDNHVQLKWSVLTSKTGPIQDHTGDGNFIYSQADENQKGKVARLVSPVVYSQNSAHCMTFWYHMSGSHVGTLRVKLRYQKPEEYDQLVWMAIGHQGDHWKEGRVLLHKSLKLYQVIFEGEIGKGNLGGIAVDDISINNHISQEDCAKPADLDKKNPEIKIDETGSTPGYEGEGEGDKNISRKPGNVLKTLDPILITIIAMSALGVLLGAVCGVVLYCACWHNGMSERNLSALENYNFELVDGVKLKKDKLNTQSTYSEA
T cruzi repl: inhibitors of intracellular T. cruzi growth, primary screen, luminescence, NIH3T3 host cells; T. cruzi beta-gal in NIH3T3, 90 h; inhibition, % (test concentration not listed); 300,000 compounds, 1.4% hits;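 active = mean inhibition across valid replicates above about 55%, limit read from the data; inconclusive = mean below that limit but half or more replicates reach it; inactive = mean below it, under half of replicates reach it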;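 note: signal also drops with host cell toxicity which is not excluded here; higher percent means less beta-gal luminescence so fewer parasites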
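compound dosing = single 50 nL compound addition per well in DMSO | material = NIH/3T3 host cells with β-galactosidase reporter T. cruzi | input = 5,000 host fibroblasts per well | timing = ≥90 h infection period, 3 h prior cell attachment | read-out basis = percent inhibition of parasite-derived β-gal signal | detection = GalScreen β-gal luminescence, detergent lysis, 60 min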
Yeast superoxide: reduction of superoxide in aged yeast, primary screen, HTS; S. cerevisiae aged cells, superoxide DHE fluorescence; stronger effect = lower value; superoxide response (% of plate mean), % at 10 µM; 330,000 compounds, 0.18% hits;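 active = superoxide response under a set limit, about three screen SD below normal, cut at about 65% in these data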;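 note: yeast aged for seven days with compound at 30 °C before DHE staining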
AI-2 QS modul: Vibrio harveyi AI-2 quorum sensing modulators, primary screen, JMH597 strain, luminescence/OD600 ratio. activity change, % at 7.5 µM. Vibrio harveyi JMH597 AI-2 luminescence/OD600 ratio, 9 h; stronger effect = lower value; strain lacks LuxN and CqsS sensors; 0 = neutral-control median. 300,000 compounds, 0.4% hits; in the data active = activity change below about -75%, passing the limit was not always enough; inconclusive = no clear call, values can overlap the other calls;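 note: luminescence divided by OD600 gain over 9 h not by final OD600 alone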
JMH597 growth: Vibrio harveyi growth inhibition, confirmation, counter-screen for AI-2 quorum sensing project, JMH597 strain, OD600 absorbance; shares compounds with AI-2 QS modul; 9 h; lacks LuxN and CqsS sensors; growth inhibition, % at 7.5 µM; 750 compounds, 1% hits; AID 2726, 2010;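 active = every replicate shows growth inhibition above 50%; inconclusive = at least half, but not all, replicates pass that cutoff; inactive = fewer than half of replicates pass it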
BB721 const-QS lum: luminescence inhibition in constitutive-on V. harveyi, confirmation, counter-screen for LuxS inhibitor project, strain BB721, luminescence readout; shares compounds with AI-2 QS modul; Vibrio harveyi BB721 luminescence, 9 h; inhibition, % at 7.5 µM; 750 compounds, 95% hits;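 active = inhibition above about 80% in every replicate, not just on average, limit read from the data; inconclusive = at least half of replicates past the limit, but not all; inactive = fewer than half of replicates past the limit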
BB721 growth: growth inhibition of V. harveyi BB721, confirmation, cytotoxicity control for AI-2 quorum sensing inhibitors, strain BB721, absorbance OD600 | shares compounds with AI-2 QS modul | Vibrio harveyi BB721 growth, 9 h | growth inhibition, % at 7.5 µM | 750 compounds, 3% hits | AID 2728, 2010;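 active = every replicate shows growth inhibition above 50%; inconclusive = at least half but not all replicates above 50% inhibition; inactive = under half of replicates above 50% inhibition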
JMH597 AI-2 mod: Vibrio harveyi AI-2 signaling luminescence modulation – JMH597 strain, confirmation; inhibition, % at 7.5 µM; 750 compounds, 97% hits; Vibrio harveyi JMH597 AI-2 quorum sensing luminescence, 9 h; luxN and CqsS knockout, AI-2 only; shares compounds with AI-2 QS modul; AID 2736, 2010;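 active = every replicate shows more than 75% inhibition of signal versus neutral control wells; inconclusive = half to three quarters of replicates exceed 75% inhibition; inactive = fewer than half of replicates exceed 75% inhibition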
Hits are given with their value; - = inactive; ? = inconclusive; . = no result shown. Only some compounds are listed: those with a hit (about 3% of all), similar ones and a draw of the others.

SMILES	HIF activator	V-ATPase pH	CendR NRP1 mod	T cruzi repl	Yeast superoxide	AI-2 QS modul	JMH597 growth	BB721 const-QS lum	BB721 growth	JMH597 AI-2 mod
Cc1cc(NC(=O)Cn2nc3c(cc2=O)CCCC3)ccc1Br	-	-	-	-	-	-97	-	100	-	100
COc1ccc(/C(N)=N/OC(=O)Cc2ccc(C)cc2)cc1	-	-	-	-	-	-91	-	95	-	97
O=C(NNc1nc2cc3c(cc2s1)OCO3)c1ccccc1	-	-	-	-	-	-91	-	98	-	98
CCOc1ccc(CCNC(=O)COC(=O)c2cccc(N(C)C)c2)cc1OCC	-	-	-	-	-	-	.	.	.	.
Cc1ccc(-c2nc(CS(=O)(=O)CC(=O)NCCCN3CCN(C)CC3)c(C)o2)cc1	-	-	-	-	-	-	.	.	.	.
COc1ccccc1CNC(=O)COc1ccc(S(=O)(=O)N2CCCC2)cc1	-	-	-	-	-	?	-	85	-	93
O=C(N=Nc1c(O)[nH]c2ccccc12)c1cccc(S(=O)(=O)N2CCCCC2)c1	-	-	-	-	-	-	.	.	.	.
CC(C)CCNC(=O)NC(=O)COc1ncnc2sccc12	-	-	-	-	-	-81	-	96	-	97
CC(COc1ccc(C(C)C)cc1)NC(=O)c1ccc(Br)o1 (centres undefined)	-	-	-	-	-	-83	-	88	-	93
Cc1cccc(NC(=O)COC(=O)c2cc(C)oc2C)c1	-	-	-	-	-	-88	-	95	-	97
COC(=O)c1ccc(Oc2ccc(C(C)(C)C)cc2)c([N+](=O)[O-])c1	-	-	-	-	-	?	-	84	?	91
Cc1ccc2nc(-c3ccccn3)cc(C(=O)NCCc3ccc(F)cc3)c2c1	-	-	-	-	-	-	.	.	.	.
COc1ccc(S(=O)(=O)c2nnn(-c3ccccc3Cl)c2N)cc1	-	-	-	-	-	-	.	.	.	.
CCOC(=O)c1sc(NC(=O)COC(=O)c2ccco2)nc1C	-	-	-	-	-	-89	-	97	-	98
Cc1cccc(Cn2c(C(C)O)nc3ccccc32)c1 (centres undefined)	-	-	-	-	-	-	.	.	.	.
CS(=O)(=O)N1CCN(C(=S)NCc2ccc(Cl)cc2)CC1	-	-	-	-	-	-	.	.	.	.
CCc1c(C)nc2ncnn2c1NCc1cccs1	-	-	-	-	-	-	.	.	.	.
COc1ccc(NC(=O)CN2C(=O)NC(c3ccccc3)(c3ccccc3)C2=O)cc1	-	-	-	-	-	-94	-	92	-	96
CC(=O)Nc1ccc(C(=O)OCc2ccc(Br)cc2)cc1	-	-	-	-	-	-89	-	96	?	95
O=C(NCc1ccccc1)c1nc2ccccc2s1	-	-	-	-	-	?	-	91	-	94
COC(=O)CN1C(=O)C(O)(CC(=O)c2ccc(C)cc2)c2ccccc21 (centres undefined)	-	-	-	-	-	-	.	.	.	.
O=C(CN1C(=O)c2ccccc2C1=O)Nc1cccc([N+](=O)[O-])c1	-	-	-	-	-	-95	-	99	-	99
CC(C)c1ccc(NC(=O)CNS(=O)(=O)c2ccc(F)cc2)cc1	-	-	-	-	-	-77	-	89	-	93
O=C(Nc1ccc(-c2noc(CCc3ccccc3)n2)cc1)c1ccco1	-	-	-	-	-	-81	-	91	93	93
Fc1cccc(Cc2c(-c3ccc(Cl)cc3)nc3c(Cl)cc(C(F)(F)F)cn23)c1	.	.	-	.	.	.	.	.	.	.
SMILES	HIF activator	V-ATPase pH	CendR NRP1 mod	T cruzi repl	Yeast superoxide	AI-2 QS modul	JMH597 growth	BB721 const-QS lum	BB721 growth	JMH597 AI-2 mod
CCCC1(c2ccccc2)NC(=O)N(CC(=O)NCc2ccc(OC)cc2)C1=O (centres undefined)	-	-	-	-	-	-86	-	86	-	91
C(=N\NCc1ccccc1)/c1ccc2ncccc2c1	-	-	-	-	-	-95	-	98	-	99
Cc1nn(-c2ccccc2)c2c1C(c1ccc(Cl)cc1)N(c1ccccc1)C(=O)N2 (centres undefined)	-	-	-	-	-	-	.	.	.	.
C=Cn1c(C(=O)O)ccc1-c1ccc(CC)cc1	-	-	-	-	-	-87	-	-	-	100
COC(=O)c1ccc(NC(=O)CN2C(=O)c3ccccc3S2(=O)=O)cc1	-	-	-	-	-	-90	-	96	-	97
O=C(c1ccc(Cl)cc1)C1CCN(C(=S)Nc2ccccc2)CC1	.	-	-	.	.	.	.	.	.	.
COc1ccc(CCNC(=O)CCC(=O)N2CC(C)Oc3ccc(Cl)cc32)cc1OC (centres undefined)	-	-	-	-	-	-	.	.	.	.
COc1ccc(/C=N/Nc2ccc(C(=O)O)cc2)c(OC)c1OC	-	-	-	-	-	-92	-	95	-	96
Cc1cc(Br)ccc1OCCOCCN1CCCC1	-	-	-	-	-	-	.	.	.	.
CC(C)[C@H](NC(=O)c1ccc(Cl)cc1Cl)C(=O)OCc1nc2ccsc2c(=O)[nH]1	.	-	-	.	.	.	.	.	.	.
CC1(C)SC[C@H](C(=O)Nc2cccc(Cl)c2)N1C=O	-	-	-	-	-	-93	-	98	-	99
Cc1cccc2nc(-c3ccco3)c(Nc3ccccc3)n12	-	-	-	-	-	-	.	.	.	.
CCOCc1nnc(NC(=O)c2cc(Cl)ccc2OC)s1	-	-	-	-	-	-	.	.	.	.
CCc1ccc(NC(=O)Cn2c(=O)n(CCCC(=O)NCc3ccco3)c(=O)c3ccccc32)cc1	-	-	-	-	-	-	.	.	.	.
CCN1C(=O)/C(=C\c2nc3ccccc3c(=O)n2-c2ccccc2)c2ccccc21	-	-	-	-	-	-	.	.	.	.
